The text below walks through data of BindingDB's records for doi:10.1021/jm00111a027 (Merck Sharp & Dohme Research Laboratories, 1991).

pIC50: −log10 of the molar value. Residues, ends and D or L forms follow the SMILES beside them. *: point of attachment. NH(2-Me-nonan-4R-yl) = CCCCC[C@H](CC(C)C)N*; NHCH(iBu)2 = CC(C)CC(CC(C)C)N*; X1 = CC(C)CCOC[C@H](CC(C)C)N*; X11 = CCCCC[C@@H](CC(C)C)N*; X10 = CCCOC[C@H](CC(C)C)N*; X12 = CCCC[C@H](CC(C)C)N*; X8 = CCCC[C@@H](CC(C)C)N*; X9 = CCC[C@@H](CC(C)C)N*; Piv = CC(C)(C)C(=O)*; X2 = CCCCC(CCCC)N*

The target in experiment [1] is Gastrin-releasing peptide receptor (Mus musculus, UniProt P21729). Briefly: Compound was evaluated for mitogenic inhibition against Swiss 3T3 murine fibroblast cells. In short, it runs like this: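 Swiss 3T3 monolayers grown to confluence, then serum-starved in serum-free DMEM for 48 h. Antagonist added together with 3 nM N-acetyl-GRP-20-27 amide and 23 nM [3H]thymidine. After a further 48 h, cells detached with trypsin/5 mM EDTA and filter-harvested; [3H]thymidine uptake measured. IC50 is the mean of at least two independent experiments.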
Sequence of Gastrin-releasing peptide receptor (P21729 whole entry): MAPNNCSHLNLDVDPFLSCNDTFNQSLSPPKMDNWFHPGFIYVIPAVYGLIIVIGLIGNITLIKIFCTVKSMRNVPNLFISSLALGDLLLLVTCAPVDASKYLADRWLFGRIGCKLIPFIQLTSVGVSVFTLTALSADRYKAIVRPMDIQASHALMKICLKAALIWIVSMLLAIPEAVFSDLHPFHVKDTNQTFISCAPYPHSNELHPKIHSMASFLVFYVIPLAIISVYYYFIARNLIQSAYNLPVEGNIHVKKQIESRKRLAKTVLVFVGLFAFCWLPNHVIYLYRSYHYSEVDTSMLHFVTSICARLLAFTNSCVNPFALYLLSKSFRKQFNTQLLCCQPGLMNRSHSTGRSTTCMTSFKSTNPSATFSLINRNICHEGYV

Experiment [2] in a line: Compound was evaluated for mitogenic inhibition against Swiss 3T3 murine fibroblast cells.
Experiment in experiment [3]: as above
This is another data set of the same source.

`CC(=O)N[C@@H](Cc1c[nH]cn1)C(=O)N[C@@H](Cc1c[nH]c2ccccc12)C(=O)N[C@@H](C)C(=O)N[C@H](C(=O)NCC(=O)N[C@@H](Cc1c[nH]cn1)C(=O)N[C@H](COCCC(C)C)CC(C)C)C(C)C` [2-{2-[2-[2-Acetylamino-3-(3H-imidazol-4-yl)-propionylamino]-3-(1H-indol-3-yl)-propionylamino]-propionylamino}-N-({2-(3H-imidazol-4-yl)-1-[3-methyl-1-(3-methyl-butoxymethyl)-butylcarbamoyl]-ethylcarbamoyl}-methyl)-3-methyl-butyramide] (Ac-HWAVGH-X1): in experiment [1], the pIC50 (usually −log10 of the IC50, conventionally taken in molar units) is 7.49.

With `CCCC[C@H](CC(C)C)NC(=O)[C@H](Cc1cnc[nH]1)NC(=O)CNC(=O)[C@@H](NC(=O)[C@H](C)NC(=O)[C@H](Cc1c[nH]c2ccccc12)NC(=O)[C@H](Cc1cnc[nH]1)NC(C)=O)C(C)C` [2-{2-[2-[2-Acetylamino-3-(3H-imidazol-4-yl)-propionylamino]-3-(1H-indol-3-yl)-propionylamino]-propionylamino}-N-{[2-(3H-imidazol-4-yl)-1-(1-isobutyl-pentylcarbamoyl)-ethylcarbamoyl]-methyl}-3-methyl-butyramide] (Ac-HWAVGH-X12), the negative-log IC50 (pIC50) in experiment [2] was 8.52.

With `CCCC[C@@H](CC(C)C)NC(=O)[C@H](Cc1c[nH]cn1)NC(=O)CNC(=O)[C@@H](NC(=O)[C@H](C)NC(=O)[C@H](Cc1c[nH]c2ccccc12)NC(=O)[C@H](Cc1c[nH]cn1)NC(C)=O)C(C)C` [2-{2-[2-[2-Acetylamino-3-(3H-imidazol-4-yl)-propionylamino]-3-(1H-indol-3-yl)-propionylamino]-propionylamino}-N-{[2-(3H-imidazol-4-yl)-1-(1-isobutyl-pentylcarbamoyl)-ethylcarbamoyl]-methyl}-3-methyl-butyramide] (Ac-HWAVGH-X8), in experiment [3], the negative logarithm of the IC50 (pIC50) was 8.22. On to `CCCCC(CCCC)NC(=O)[C@H](Cc1cnc[nH]1)NC(=O)CNC(=O)[C@@H](NC(=O)[C@H](C)NC(=O)[C@H](Cc1c[nH]c2ccccc12)NC(=O)[C@H](Cc1cnc[nH]1)NC(C)=O)C(C)C` [2-{2-[2-[2-Acetylamino-3-(3H-imidazol-4-yl)-propionylamino]-3-(1H-indol-3-yl)-propionylamino]-propionylamino}-N-{[1-(1-butyl-pentylcarbamoyl)-2-(3H-imidazol-4-yl)-ethylcarbamoyl]-methyl}-3-methyl-butyramide] (Ac-HWAVGH-X2), for which the negative logarithm of the IC50 (pIC50) in experiment [2] is 7.96. `CC(=O)N[C@@H](Cc1cnc[nH]1)C(=O)N[C@@H](Cc1c[nH]c2ccccc12)C(=O)N[C@@H](C)C(=O)N[C@H](C(=O)NCC(=O)N[C@@H](Cc1cnc[nH]1)C(=O)NC(CC(C)C)CC(C)C)C(C)C` [2-{2-[2-[2-Acetylamino-3-(3H-imidazol-4-yl)-propionylamino]-3-(1H-indol-3-yl)-propionylamino]-propionylamino}-N-{[2-(3H-imidazol-4-yl)-1-(1-isobutyl-3-methyl-butylcarbamoyl)-ethylcarbamoyl]-methyl}-3-methyl-butyramide] (Ac-HWAVGH-{NHCH(iBu)2}): the negative-log IC50 (pIC50) in experiment [2] is 8.10. `CCCCC[C@H](CC(C)C)NC(=O)[C@H](Cc1cnc[nH]1)NC(=O)CNC(=O)[C@@H](NC(=O)[C@H](C)NC(=O)[C@H](Cc1c[nH]c2ccccc12)NC(=O)[C@H](Cc1cnc[nH]1)NC(C)=O)C(C)C` [2-{2-[2-[2-Acetylamino-3-(3H-imidazol-4-yl)-propionylamino]-3-(1H-indol-3-yl)-propionylamino]-propionylamino}-N-{[2-(3H-imidazol-4-yl)-1-(1-isobutyl-hexylcarbamoyl)-ethylcarbamoyl]-methyl}-3-methyl-butyramide] (Ac-HWAVGH-{NH(2-Me-nonan-4R-yl)}): in experiment [3], the pIC50 was 8.40. For the compound `CCOC(=O)[C@H](CC(C)C)NC(=O)[C@H](Cc1c[nH]cn1)NC(=O)CNC(=O)[C@@H](NC(=O)[C@H](C)NC(=O)[C@H](Cc1c[nH]c2ccccc12)NC(=O)[C@H](Cc1c[nH]cn1)NC(C)=O)C(C)C` [2-[2-[2-(2-{2-[2-[2-Acetylamino-3-(3H-imidazol-4-yl)-propionylamino]-3-(1H-indol-3-yl)-propionylamino]-propionylamino}-3-methyl-butyrylamino)-acetylamino]-3-(3H-imidazol-4-yl)-propionylamino]-4-methyl-pentanoic acid ethyl ester] (Ac-HWAVGHL-OEt), the pIC50 in experiment [3] was 7.70. Still for that read-out and setting: next, `CCCCC[C@H](CC(C)C)NC(=O)[C@H](Cc1cnc[nH]1)NC(=O)CNC(=O)[C@@H](NC(=O)[C@H](C)NC(=O)[C@H](Cc1c[nH]c2ccccc12)NC(=O)[C@H](Cc1cnc[nH]1)NC(=O)C(C)(C)C)C(C)C` [2-{2-[2-[2-(2,2-Dimethyl-propionylamino)-3-(3H-imidazol-4-yl)-propionylamino]-3-(1H-indol-3-yl)-propionylamino]-propionylamino}-N-{[2-(3H-imidazol-4-yl)-1-(1-isobutyl-hexylcarbamoyl)-ethylcarbamoyl]-methyl}-3-methyl-butyramide] (Piv-HWAVGH-{NH(2-Me-nonan-4R-yl)}): 9.22; `CCC[C@@H](CC(C)C)NC(=O)[C@H](Cc1cnc[nH]1)NC(=O)CNC(=O)[C@@H](NC(=O)[C@H](C)NC(=O)[C@H](Cc1c[nH]c2ccccc12)NC(=O)[C@H](Cc1cnc[nH]1)NC(C)=O)C(C)C` [2-{2-[2-[2-Acetylamino-3-(3H-imidazol-4-yl)-propionylamino]-3-(1H-indol-3-yl)-propionylamino]-propionylamino}-N-{[2-(3H-imidazol-4-yl)-1-(3-methyl-1-propyl-butylcarbamoyl)-ethylcarbamoyl]-methyl}-3-methyl-butyramide] (Ac-HWAVGH-X9): 7.46. `CCCOC[C@H](CC(C)C)NC(=O)[C@H](Cc1c[nH]cn1)NC(=O)CNC(=O)[C@@H](NC(=O)[C@H](C)NC(=O)[C@H](Cc1c[nH]c2ccccc12)NC(=O)[C@H](Cc1c[nH]cn1)NC(C)=O)C(C)C` [2-{2-[2-[2-Acetylamino-3-(3H-imidazol-4-yl)-propionylamino]-3-(1H-indol-3-yl)-propionylamino]-propionylamino}-N-{[2-(3H-imidazol-4-yl)-1-(3-methyl-1-propoxymethyl-butylcarbamoyl)-ethylcarbamoyl]-methyl}-3-methyl-butyramide] (Ac-HWAVGH-X10) gave a negative-log IC50 (pIC50) in experiment [1] of 7.74. Turning to `CCCCC[C@@H](CC(C)C)NC(=O)[C@H](Cc1cnc[nH]1)NC(=O)CNC(=O)[C@@H](NC(=O)[C@H](C)NC(=O)[C@H](Cc1c[nH]c2ccccc12)NC(=O)[C@H](Cc1cnc[nH]1)NC(C)=O)C(C)C` [2-{2-[2-[2-Acetylamino-3-(3H-imidazol-4-yl)-propionylamino]-3-(1H-indol-3-yl)-propionylamino]-propionylamino}-N-{[2-(3H-imidazol-4-yl)-1-(1-isobutyl-hexylcarbamoyl)-ethylcarbamoyl]-methyl}-3-methyl-butyramide] (Ac-HWAVGH-X11), the negative logarithm of the IC50 (pIC50) in experiment [3] is 7.66.
